Yeast life ext – yeast lifespan extension | S. cerevisiae growth with nicotinamide, OD615; deaD strain in restrictive glucose medium | inhibition of the nicotinamide effect, % at 10 µM | 130,000 tested, 0.68% active | AID 775;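 active = inhibition above a set limit, placed 3 SD over the median of all compounds, cut at about 26% in these data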;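 note: 0% = nicotinamide-treated wells and 100% = cells grown without nicotinamide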
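Measured by: optical density (absorbance) at 615 nm; System: modified budding yeast, DeaD strain; Medium: restrictive CSMM-D dextrose medium; Timing: 4 h preincubation then 48 h treatment at 30 °C.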
Yeast growth inh – yeast BB579 growth reduction in restrictive medium; S. cerevisiae BB579 growth, OD615, 48 h; inhibition, % at 10 µM; 140,000 tested, 0.51% active;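 active = inhibition above a set limit, 3 SD over the mean compound inhibition, cut at about 44% in these data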
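Detection: OD615 turbidity measurement; Material: Saccharomyces cerevisiae DeaD strain BB579, replicative lifespan model yeast; Timing: 48 h exposure, 30 °C; Doses: single 10 µM dose; Medium: CSMM-D restrictive synthetic medium containing dextrose (glucose); Controls: amphotericin B at 10 µg/mL as positive control.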
RAM inhibit – blocks the yeast RAM network; S. cerevisiae dse1pr::URA3 reporter, 5-FOA growth OD615, 2 d; analog-sensitive cbk1-as2 kinase mutant strain; inhibition, % at 50 µM; 190,000 tested, 1.8% active; AID 868;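 active = inhibition above a set limit, 3 SD over mean compound inhibition, cut at about 8.4% in these data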;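 note: 0% = DMSO-only wells with no growth and 100% = 10 µM 1-NA-PP1 full growth; inhibition rescues growth on 5-FOA so higher OD means more RAM inhibition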
sdo1 growth – sdo1-depleted yeast growth rescue; S. cerevisiae sdo1-depleted JHY4D growth rescue, OD600 30 h; hits give high values; pdr5 snq2 efflux-pump mutant strain; z-score at 10 µM; 140,000 tested, 0.21% active; AID 817;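 active = z-score above 3 at both the 24 hr and the 30 hr optical density reads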;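 note: z-score against mean and SD of all compound wells on the same plate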
Active calls of the source: *; nt = not tested or not shown. An excerpt weighted towards active compounds, which were near 2.7% of everything screened.

SMILES | Yeast life ext | Yeast growth inh | RAM inhibit | sdo1 growth
CC(=O)Oc1ccc2c(=O)c(N3C(=O)c4ccccc4C3=O)c(C)oc2c1 | 28* | -39 | 1 | 0.43
c1ccc(C2=Nn3c(nnc3-c3cc(-c4ccccc4)n[nH]3)SC2)cc1 | -4 | -4 | 8.6* | -1.3
Cc1ccc(CSCCNC(=O)/C=C/c2ccc(Cl)cc2)cc1 | -6 | -42 | 1 | -0.67
Cc1ccc(/C(O)=C/C(=O)C(=O)NNC(=O)C(O)(c2ccccc2)c2ccccc2)cc1 | nt | -36 | 1 | 0.76
CCC(C)(C)C1CCC(=NNS(=O)(=O)c2ccc(C)c([N+](=O)[O-])c2)CC1 (stereo not drawn) | 1 | -17 | 4 | 0.17
Cc1cc(C(=O)Nc2sc3c(c2C#N)CCC3)no1 | -1 | -30 | 4 | -0.53
COc1ccc(S(=O)(=O)n2ccc(-c3cnc(-c4ccccc4)s3)n2)cc1 | -9 | -40 | 9.3* | -0.76
O=C1CC(=O)N(c2ccccc2)N1c1ccccc1 | 28* | -14 | 2 | -0.13
CCOC(=O)c1ccc2c(c1)C1C=CCC1C(C(=O)O)N2 (stereo not drawn) | -9 | -34 | 9.7* | 0.5
O=C(Cc1c(O)c2ccccc2[nH]c1=O)NCc1cccc(F)c1 | -21 | -36 | 1 | 0.09
Cc1cc(C)cc(N=Cc2ccc([N+](=O)[O-])s2)c1 | -11 | 100* | -1 | -2.1
COc1cc(CNc2ccc(CNc3ncn[nH]3)cc2)ccc1OCC(=O)NC(C)(C)C | 1 | -25 | 2 | 1.6
COc1ccc(-c2nc(C#N)c(N3CCc4ccccc4C3)o2)cc1OC | -8 | -25 | 2 | -0.84
CCOCCCNC(=O)/C(C#N)=C/c1ccc(C(=O)OC)cc1 | nt | nt | 2 | nt
COc1ccc(S(=O)(=O)CCC(=O)N2CCN(c3ccc(F)cc3)CC2)cc1 | nt | nt | 10* | nt
O=C(CN(c1ccc(Cl)cc1)S(=O)(=O)c1ccc(Cl)c([N+](=O)[O-])c1)NCCc1ccccc1 | nt | nt | 8.4* | nt
Clc1ccc(CNc2nc(N3CCOCC3)nc(N3CCOCC3)n2)cc1 | -13 | 4 | -1 | -0.51
COc1cccc(C(=O)Cn2c(=O)n(CCC(=O)NCC3CCCO3)c(=O)c3cc(OC)c(OC)cc32)c1 (stereo not drawn) | nt | nt | 1 | nt
Cc1cc(NCCN2CCOCC2)n2ncc(-c3ccccc3)c2n1 | 42* | 13 | 1 | -0.21
O=C1CC(=O)N(c2ccccc2)c2ccccc21 | 0 | -33 | 2 | -0.09
Clc1ccc(OCc2nnc(-c3ccccc3Br)o2)cc1 | -10 | -87 | 6 | -1.6
CCc1c(C)sc(NC(=S)N2CC(C)OC(C)C2)c1C(=O)OC (stereo not drawn) | nt | nt | 11* | nt
COc1cccc(N=C2SC(C(=O)Nc3ccccc3F)CC(=O)N2C)c1 (stereo not drawn) | -4 | -20 | 5 | -0.07
O=C(Nc1nc(-c2ccccn2)cs1)c1ccc(Br)s1 | -29 | 99* | -2 | -2.2
CC1CCCN(c2ccc([N+](=O)[O-])cc2C(=O)c2ccccc2)C1 (stereo not drawn) | 16 | -27 | 9.6* | -1.3
SMILES | Yeast life ext | Yeast growth inh | RAM inhibit | sdo1 growth
CNS(=O)(=O)c1cccc(C(=O)OCC(=O)Nc2ccc(-c3nc4ccc(C)cc4s3)cc2)c1 | nt | nt | 11* | nt
CCN(CC)S(=O)(=O)c1ccc(N2CCCC2)c(C(=O)OCC(=O)/C(C#N)=C(\C)N)c1 | -12 | -32 | 2 | 2
CCOC(=O)c1cnc(-c2ccccc2)nc1Oc1cccc(Cl)c1 | -3 | -35 | 8.9* | -0.81
O=C(Cc1cccs1)N/N=C\c1ccc([N+](=O)[O-])s1 | nt | nt | 1 | nt
COC(=O)CSc1nc2ccccc2o1 | -26 | -26 | 1 | 0.33
Clc1ccc(C2=Nn3c(nnc3-c3cc(-c4ccccc4)n[nH]3)SC2)cc1 | -17 | -72 | 9.1* | -0.97
CC(C)C(=O)NC(c1ccccc1)c1cc([N+](=O)[O-])c2cccnc2c1O (stereo not drawn) | -4 | 74* | 4 | -0.48
Cc1cccc(NC(=O)N2CCC(NC(=O)c3ccco3)CC2)c1 | nt | nt | 2 | nt
FC(F)(F)c1ccc(N2CCOCC2)c(Nc2nc3ccccc3n3cnnc23)c1 | -27 | -55 | 4 | -2.5
COc1ccc(-c2cc(C(F)(F)F)nc(SCc3cccc(C(=O)O)c3)n2)cc1 | -9 | -34 | 4 | -0.14
O=C(C1=C[C@H](c2ccc3c(c2)OCO3)C[C@H](OCc2ccc(CO)cc2)O1)N1CCOCC1 | nt | nt | 10* | nt
Cc1cc([N+](=O)[O-])ccc1NCc1ccc2ccccc2c1 | -9 | -51 | 9.8* | -1.1
O=[N+]([O-])c1ccc(COc2cccc(CNc3ccc(F)cc3)c2)cc1 | 0 | -27 | 9.9* | -0.76

High-throughput results: PubChem BioAssay, several laboratories
